Hits are enriched below; roughly 3% of the tested compounds scored in any of these assays.
TRPC6 act – activators of mouse TRPC6 channel. AID 2550. Q61143. hit rate 0.13% among 310,000. B-score at 10 µM. HEK293-TRPC6 membrane potential dye fluorescence; stronger effect = higher value;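 active = B-score of the integrated fluorescence ratio above library mean plus 3 SD, and starting fluorescence ratio within library mean plus 5 SD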;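 note: higher score means more depolarization so channel activation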
TRPC6 inhibitor – inhibitors of mouse TRPC6 channel; HEK293-TRPC6, membrane potential dye, ACh-evoked depolarization; stronger effect = lower value; B-score at 10 µM; Q61143; hit rate 1.1% among 310,000;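 active = B-score under library mean minus 3 SD, initial fluorescence not abnormally high, positive integrated signal ratio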;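 note: B-score derived from integrated fluorescence ratio over the kinetic read; more negative B-score means stronger inhibition of depolarization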
Kir21 inh – blocks the mouse Kir2.1 inward-rectifier potassium channel | hit rate 0.85% among 310,000 | B-score at 10 µM | P35561 | HEK293-Kir2.1, FluxOR thallium flux fluorescence; stronger effect = lower value | AID 1672;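 active = fluorescence ratio B-score at or below minus 3 SD of library scores, with starting-brightness B-score within 2 SD, cut at about -4.2 in these data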;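 note: channel flux triggered by added potassium and thallium sulfate stimulus; B-score of peak minus minimum fluorescence over baseline after thallium stimulus; more negative B-score means stronger Kir2.1 block with less thallium influx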
TRPC4 potent – allosterically enhances the mouse TRPC4 cation channel. AID 2227. HEK293 TRPC4beta/mu-opioid, DAMGO EC20, Fluo-4 Ca2+ flux; stronger effect = higher value. hit rate 0.42% among 310,000. B-score at 10 µM;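 active = B-score of calcium response area above 5 SD of library B-scores, with initial fluorescence ratio within 5 SD of library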;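 note: B-score of integrated fluorescence ratio over time as area under calcium response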
TRPC4 agonist – activators of mouse TRPC4 channel | AID 2237 | HEK293 TRPC4beta/mu-opioid, Fluo4 calcium fluorescence; stronger effect = higher value | Q9QUQ5 | hit rate 0.49% among 310,000 | B-score at 10 µM;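 active = B-score above 5 SD of library B-scores, and initial fluorescence ratio not above library mean plus 5 SD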;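 note: positive B-score marks a calcium rise read as TRPC4 activation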
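Incubation: 45 min room-temperature Fluo4 loading, 110 s read / System: HEK293 cells stably co-expressing mouse TRPC4beta and mu-opioid receptor / Signal: Fluo4 fluorescence, kinetic / Control set: buffer (low) and maximal DAMGO (high) / Measure: integrated baseline-normalised fluorescence ratio, converted to per-well B score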
TRPC4 block – blocks the mouse TRPC4 cation channel; Q9QUQ5; HEK293 TRPC4beta/mu-opioid, DAMGO-evoked Fluo4 calcium flux; stronger effect = lower value; B-score at 10 µM; hit rate 0.39% among 300,000; AID 2247;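 active = B-score over 3 SD under the library average, no early fluorescence shift, positive overall ratio signal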
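material = TRPC4beta/mu-opioid receptor HEK293 cell line | probe or stimulus = sequential submaximal and maximal DAMGO stimulation | compound dosing = one concentration per compound | measured by = Fluo4 Ca2+ flux fluorescence | evaluation = integrated fluorescence ratio relative to baseline, converted to per-well B score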
The depositor's hits bear a star; i = inactive.

SMILES | TRPC6 act | TRPC6 inhibitor | Kir21 inh | TRPC4 potent | TRPC4 agonist | TRPC4 block
Cc1ccc(S(=O)(=O)N2CCN=C2SCc2cccnc2)cc1 | i | i | -4.8* | i | i | i
O=C(COC(=O)CNS(=O)(=O)c1ccc(Br)cc1Cl)NCCc1ccccc1 | i | i | -0.95 | i | i | i
COc1cccc(N2C(=O)CC(N3CCN(CCN=CC4=C(O)CC(C)(C)CC4=O)CC3)C2=O)c1 (stereo unspecified) | i | i | 2 | 16* | i | i
Cc1nn(-c2ccccn2)c2nc(-c3cccs3)cc(C(=O)N3CCOCC3)c12 | i | i | 2 | 12* | i | i
COc1ccc(NC(=O)c2cccc(N3C(=O)C4C5C=CC(C6CC56)C4C3=O)c2)cc1 (stereo unspecified) | i | i | 0 | i | i | i
O=C(O)c1ccn2c(C(=O)c3ccc(Cl)cc3)c(-c3ccccc3)cc2c1 | i | i | 1.1 | i | i | -6*
CSc1nnc(-c2sccc2OCc2ccc(C)cc2)n1C | i | i | -4.3* | i | i | i
CC1=C(C(=O)NCc2ccccc2)C(c2ccccc2OCC(N)=O)NC(=O)N1 (stereo unspecified) | i | i | -0.91 | i | i | i
COc1ccc(CN(C)CC(=O)Nc2sc3c(c2C#N)CCC3)cc1OC | i | i | -0.95 | i | i | -6*
O=c1[nH]c(C2CCCN(S(=O)(=O)c3ccccc3)C2)nc2c1nnn2Cc1ccccc1Br (stereo unspecified) | i | i | 1.2 | 10* | i | i
CN1CCN(c2ccc(CNS(=O)(=O)c3ccsc3)cc2)CC1 | i | i | -1.3 | 22* | i | i
Cc1c(O)c(CN2CCCCC2)cc2c1oc(=O)c1ccccc12 | i | i | 0.31 | i | i | i
Cc1ccc(Cl)cc1N1CCN(Cc2nc3c(c(=O)[nH]c(=O)n3C)n2Cc2ccccc2F)CC1 | i | i | 0.06 | 26* | i | i
O=C1CN(c2nc(-c3ccccc3)c3cc(Cl)ccc3n2)c2ccccc2N1 | i | i | 0.39 | i | i | i
CCCCNC(=O)c1sc(=S)n2c1[nH]c(=O)c1ccccc12 | i | i | -2.1 | i | 46* | i
Cc1ccccc1Nc1nc(NCc2ccco2)c2ccccc2n1 | i | -5.8* | -13* | i | 49* | -9*
Cn1c(CNc2nc3ccccc3n2C)nc2ccccc21 | i | i | -0.33 | i | i | i
Cc1cccc2nc(CSc3ccc(Cl)cc3)cn12 | i | i | -0.66 | i | i | -8*
CCOc1cc(/C=C2\CN(CC)C/C(=C\c3ccc(O)c(OCC)c3)C2=O)ccc1O | i | i | -0.23 | 17* | i | i
Cc1ccc(NC(=S)NCCN2CCOCC2)cc1F | i | i | -0.45 | i | i | i
COc1ccc(N2CCN(S(=O)(=O)CCNC(=O)COc3ccc(Cl)cc3)CC2)cc1 | i | i | 0.01 | i | i | i
Cc1cc(=O)[nH]c(SCC2COC3(CCCCC3)O2)n1 (stereo unspecified) | i | i | -2.9 | i | i | i
CN(Cc1ccccc1)Cc1nc2c(c(=O)n(C)c(=O)n2C)n1Cc1ccc(F)cc1 | i | i | -0.42 | i | i | i
CC(NCCC1(Cc2ccccc2Cl)CCOC(C)(C)C1)c1cccs1 (stereo unspecified) | i | i | -4.9* | i | 68* | i
O=C(c1sc2ccccc2c1Cl)N(Cc1ccco1)C1CCS(=O)(=O)C1 (stereo unspecified) | i | i | 0.02 | i | 59* | i
SMILES | TRPC6 act | TRPC6 inhibitor | Kir21 inh | TRPC4 potent | TRPC4 agonist | TRPC4 block
COc1ccc(-c2cc(C(=O)NCC(c3ccccc3)N(C)C)c3ccccc3n2)cc1OC (stereo unspecified) | i | i | 0.92 | i | 90* | i
C=CCN1CCN(C(=O)c2cc3c(s2)CCC(CC)C3)CC1 (stereo unspecified) | i | i | -0.91 | i | i | i
Clc1ccc(OCCn2ccnc2)c(Br)c1 | i | i | -0.52 | 21* | i | i
NC(=O)CCN1CCN(CCOC2Cc3cc(Cl)ccc3Sc3ccccc32)CC1 (stereo unspecified) | i | i | -6.4* | i | i | i
COc1ccc(/C=N/NC(=O)C2COc3ccccc3O2)cc1OC (stereo unspecified) | i | i | -0.71 | i | 150* | i
CCN(CC)CC(O)COC(c1ccccc1)c1ccccc1 (stereo unspecified) | i | i | 0.28 | i | i | i
COc1ccc(/C(C)=N/NC(=O)C(NC(=O)c2ccccc2)c2n[nH]c(=O)c3ccccc23)c(OC)c1 (stereo unspecified) | i | i | 1.5 | i | i | i
S=c1[nH]nc(-c2cc3c(s2)-c2ccccc2CC3)o1 | i | i | 2.2 | i | i | -6*
Cc1ccc(NC(=O)C2CCN(S(=O)(=O)c3ccc4c(c3)OCCO4)CC2)nc1 | i | i | -0.68 | i | i | i
COc1ccc(/C=N/NC(=O)c2ccc[nH]2)cc1 | i | i | 0.31 | i | i | i
CCN1CCN(CCOc2cccc(Oc3ccccc3)c2)CC1 | i | i | -4.5* | i | i | i
C/C(N)=C(/C#N)C(=O)COC(=O)CCCNC(=O)c1ccc(Cl)cc1 | i | i | 1.1 | i | i | i
Cc1cc(NC(=O)C(C)SCC(=O)N(Cc2ccccc2)c2ccccc2)no1 (stereo unspecified) | i | i | -0.89 | i | i | -7*
COc1ccc(-n2cc(CNCCCN3CCCC3=O)c(-c3ccccc3Cl)n2)cc1 | i | i | -0.09 | i | i | i
NCCNc1ccc([N+](=O)[O-])c(NC2CC2)c1 | i | i | -0.92 | 16* | i | i
O=C(/C=C/c1ccccc1)N1CCCN(C(=O)/C=C/c2ccccc2)CC1 | i | i | -0.01 | i | i | i
COc1ccccc1C(=O)C1CCCN(Cc2ccc3c(c2)OCCO3)C1 (stereo unspecified) | i | i | -0.31 | i | i | i
OC(CNC1CCCCC1)COCCOc1ccc(Br)cc1 (stereo unspecified) | i | i | -4.3* | i | i | i
CC(C)(C)c1ccc(C(=O)NCCCN2CCN(CCCNC(=O)c3ccc(C(C)(C)C)cc3)CC2)cc1 | i | i | -2.5 | i | i | i
CCN(CC)CCNC(=O)c1ccc(Cl)c(S(=O)(=O)Nc2ccc(Cl)cc2)c1 | i | i | 0.05 | i | i | i
OC(CNCc1ccccc1)COc1ccccc1 (stereo unspecified) | i | i | 0.09 | i | i | i
